Measured values reported in publication PMC7641989 (Nature biotechnology, 2020).
Where a SMILES comes first, the peptide text is derived from it. [ ]: non-standard residue; d: D form.

How the values were obtained:
[1] = system: gut microbiota from cecum of WD-fed LDLr-/- mice; assay: In vitro en masse gut microbiota screening assay; assay type: cell-based, mouse; details: en masse screen, result in words
How it was run: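 Cecal contents came from female LDLr-/- mice (8–10 weeks) fed WD for two weeks, pooled from 3 co-housed mice, with all steps anaerobic. The PBS suspension was diluted 1:12.5 in Chopped Meat Carbohydrate Broth and dosed with test compound at a final 16 or 64 µM. Ampicillin (4 µg/mL) and chloramphenicol (8 µg/mL) were controls. Samples ran 20 h at 37 °C with hourly OD600, then 16S sequencing gave genus-level Shannon diversity and the Bacteroidetes:Firmicutes ratio.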

WD-fed LDLr-/- mice [2] = assay: Plasma total cholesterol in peptide-treated WD-fed mice; assay type: in vivo, mouse
How it was run: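 Western-diet-fed LDLr-/- mice received test compound at 180 µM in drinking water (PBS pH 7.4, 1% sucrose; vehicle controls) starting with the diet switch. Plasma total cholesterol was measured enzymatically at the two-week blood draw. Results given as mean ± SD.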

WD-fed LDLr-/- mice [3] = assay: Analysis of atherosclerosis; assay type: in vivo, mouse; details: completion of the 10-week study, en face staining, vs vehicle
How it was run: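 LDLr-/- mice, moved from chow to Western diet (15.8% fat, 1.25% cholesterol, no cholate) at 8–12 weeks, given test compound at 180 µM in drinking water (PBS pH 7.4, 1% sucrose; vehicle alone for controls) for 10 weeks. Lesions assessed by en face staining of the entire aorta and by aortic root sectioning. n=8 treated, 18 vehicle; mean ± SD, one-way ANOVA with Dunnett test.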

[4] = Pharmacokinetics, LC-MS SIM quantitation in plasma; assay type: in vivo, mouse; details: pharmacokinetic and excretion studies, result in words
[5] = LC-MS SIM quantitation of peptide levels in feces; assay type: in vivo, mouse; details: pharmacokinetic and excretion studies, result in words
How it was run: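 Intact test compound was measured in extracted feces by LC-MS selected ion monitoring of the parent ions. Standard curves came from two independent extractions. Fecal samples were taken at week 5 (n=4 mice per group) and measured in duplicate. Daily dry fecal output was weighed over 24 h in individually housed mice. Expected maximum fecal level was calculated from the 0.18 mM drinking-water concentration, water intake and fecal output.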

WD-fed LDLr-/- mice [6] = assay: In vivo safety during 10-week daily oral dosing; design: species or system mouse
How it was run: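 Mice were weaned at 4 weeks and fed chow, then switched at 8–12 weeks to Western diet for 10 weeks. Test compound was dissolved by sonication in PBS (pH 7.4) with 1% sucrose, given ad libitum in drinking water at 180 µM and refreshed daily or every other day. Vehicle controls received PBS/1% sucrose. Liver enzyme activities in plasma were measured by enzymatic assays.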

[7] = 10 weeks daily oral administration, n=7 treated mice

| SMILES | remodeling of the microbiota community in vitro [1] | reduction of plasma total cholesterol compared to the untreated WD group (WD-fed LDLr-/- mice [2]; two-week time point, oral in drinking water, ~35 mg/kg/day) [%] | reduction of whole aorta atherosclerotic lesion area (WD-fed LDLr-/- mice [3]) [%] | oral systemic bioavailability [4] | stability in the gut [5] | signs of discomfort or toxicity (WD-fed LDLr-/- mice [6]; 10-week daily-dosing regimen, ad libitum in the drinking water, ~35 mg/kg/day) | liver weights and spleen weights (WD-fed LDLr-/- mice [6]; [7]) | plasma levels of ALT and AST (WD-fed LDLr-/- mice [6]; [7]) | body weights (WD-fed LDLr-/- mice [6]; during the 10-week treatment, n=7 treated mice) | total plasma cholesterol compared to vehicle controls (WD-fed LDLr-/- mice [2]; 2-wk timepoint, oral dosing, result in words) |
| --- | --- | --- | --- | --- | --- | --- | --- | --- | --- | --- |
| CC(C)C[C@@H]1NC(=O)[C@@H](Cc2c[nH]c3ccccc23)NC(=O)[C@H](CCCCN)NC(=O)[C@@H](Cc2c[nH]cn2)NC(=O)[C@H](CO)NC(=O)[C@@H](Cc2c[nH]cn2)NC(=O)[C@H](CCCCN)NC(=O)[C@@H](Cc2c[nH]c3ccccc23)NC1=O [peptide 1] (cyclo([dW]L[dW]K[dH]S[dH]K)) | did remodel the microbiota community in vitro | 37 | 37 | non-absorbable (lack oral systemic bioavailability) | remain largely intact throughout the gut | no signs of discomfort or toxicity | did not significantly differ from vehicle controls | did not significantly differ from vehicle controls | did not differ from vehicle controls |  |
| NC(=O)CC[C@@H]1NC(=O)[C@@H](Cc2c[nH]cn2)NC(=O)[C@H](Cc2c[nH]cn2)NC(=O)[C@@H](CCC(N)=O)NC(=O)[C@H](Cc2ccc(O)cc2)NC(=O)[C@@H](Cc2c[nH]c3ccccc23)NC(=O)[C@H](Cc2c[nH]c3ccccc23)NC(=O)[C@@H](Cc2ccccc2)NC1=O [peptide 15] (cyclo(H[dH]Q[dF]W[dW]Y[dQ])) | remodeled the gut microbiota in vitro, but not toward a CHD-like state |  |  |  |  |  |  |  |  | did not reduce plasma total cholesterol levels |
